Assay [1] can be described thus: Cytotoxicity against human U87 cells expressing wild-type p53 after 48 hrs by MTT assay. In kind it is functional, cell-based, U-87MG ATCC. Conditions: U-87 MG, read-out: pIC50 (converted). In a few lines:
(§1)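 MTT assay. Cells were grown in DMEM with 10% FBS and penicillin/streptomycin at 37 °C under 5% CO2, seeded at 1–2×10^3 cells/well and treated 12 h later with 1×10^-12 to 1×10^-5 M ([…] from DMSO stock, final DMSO <0.5%) for 48 h. MTT was added at 0.5 mg mL⁻¹, formazan dissolved in DMSO and read at 570 nm. IC50 is the concentration giving 50% cytotoxicity. Quadruplicates, ≥3 independent experiments.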
(Tetrazolium dyes change colour on reduction, which living cells bring about.)

Another assay concerns MCF7. The assay can be described thus: Cytotoxicity against human MCF7 cells after 48 hrs by MTT assay. In kind it is functional, cell-based. Conditions: MCF7, 48 h, read-out: pIC50 (converted). In a few lines: as §1
Another assay deals with T98G. The assay can be described thus: Cytotoxicity against human T98G cells expressing mutant p53 after 48 hrs by MTT assay. In kind it is functional, cell-based. Conditions: read-out: pIC50 (converted). In a few lines: as §1

SMILES strings stand for the structures.

As to `C/C(=N\NC(=S)Nc1ccc(Cl)cc1)c1ccccn1`, the IC50 in assay [1] is 1.7 nM; in the assay on MCF7 it was 8.49 nM; in the assay with T98G it was 5.9 nM.
In the same order, the values of `C/C(=N\NC(=S)Nc1ccccc1Cl)c1ccccn1` are 2.6 nM, 0.16 nM and 1.1 nM.
Take `C/C(=N\NC(=S)Nc1cccc(Cl)c1)c1ccccn1`: the IC50 in assay [1] is 31 nM; in the assay with MCF7, 24 nM; in the assay on T98G, 1 nM.
For `C/C(=N\NC(=S)Nc1ccccc1[N+](=O)[O-])c1ccccn1` the same measures were 4.3 nM, 5.7 nM and 6.61 nM.
For `C/C(=N\NC(=S)Nc1ccccc1F)c1ccccn1` the same measures were 5 nM, 0.39 nM and 3.1 nM.
In the same order, the values of `C/C(=N/NC(=S)Nc1ccccc1Cl)c1ccccn1` are 2.6 nM, 0.16 nM and 1.1 nM.
Consider `C/C(=N/NC(=S)Nc1cccc(Cl)c1)c1ccccn1`, for which the values for the IC50 (in assay [1]; in the assay with MCF7; in the assay with T98G) were 31 nM, 24 nM and 1 nM, respectively.
For `C/C(=N\NC(=S)Nc1cccc(I)c1)c1ccccn1` the same measures were 83.9 nM, 45 nM and 61 nM.
For `C/C(=N\NC(=S)Nc1ccc(I)cc1)c1ccccn1` the same measures were 59 nM, 6.61 nM and 64 nM.
Consider `C/C(=N\NC(=S)Nc1cccc(F)c1)c1ccccn1`, for which the IC50 is 18 nM in assay [1], 8.99 nM in the assay on MCF7 and 12 nM with T98G.
Consider `C/C(=N\NC(=S)Nc1ccc(F)cc1)c1ccccn1`, for which the IC50 in assay [1] is 10 nM; with MCF7 it was 1.2 nM; with T98G, 17 nM.
With `C/C(=N\NC(=S)Nc1ccccc1I)c1ccccn1`, the IC50 in assay [1] is 6.1 nM; with MCF7, 4.1 nM; in the assay on T98G it was 8.09 nM.
For `C/C(=N\NC(=S)Nc1cccc([N+](=O)[O-])c1)c1ccccn1` the same measures were 69 nM, 38 nM and 140 nM.
In the same order, the values of `C/C(=N\NC(=S)Nc1ccc([N+](=O)[O-])cc1)c1ccccn1` are 160 nM, 52 nM and 140 nM.
